Source: PMC2895358 (Journal of Medicinal Chemistry, 2010)

Columns and labels:
cruzain [1] = target: T1, cruzain (Trypanosoma cruzi, UniProt P25779); test: Cruzain inhibition assay; type: biochemical; conditions: for time-dependence of cruzain inhibition over incubation: incubation 0 to 240 min, 1 μM of 8, 10 μM of 11, 10 uM of 4, 100 uM of 5
cruzain [2] = target: T1, cruzain; test: LC/MS stability of compounds in the presence or absence of cruzain; type: physicochemical; conditions: for behaviour as cruzain substrate: LC/MS and time-dependence assay
Procedure, shortened: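 Test compound solutions in 2 mM Bis Tris pH 5.8, with or without 100 nM cruzain, analysed by LC/MS at time points from 30 min to 24 h, with elution monitored at 254 nm, to detect degradation and whether cruzain catalyses it. In a separate run, cruzain activity was followed after incubation with test compound (1 or 10 μM) from 0 to 240 min.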

cruzain [3] = target: T1, cruzain; test: In vitro activity of compound 11 and representative analogues against cruzain; type: biochemical

T1 sequence (P25779 123-337 limits assumed): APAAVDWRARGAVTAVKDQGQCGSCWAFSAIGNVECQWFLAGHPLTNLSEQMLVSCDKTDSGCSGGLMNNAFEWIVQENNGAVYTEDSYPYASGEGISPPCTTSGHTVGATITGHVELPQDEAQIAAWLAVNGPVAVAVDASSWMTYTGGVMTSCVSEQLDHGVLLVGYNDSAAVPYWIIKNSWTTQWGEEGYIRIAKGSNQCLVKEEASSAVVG

Compound | Ki (cruzain [1]) | behaviour as cruzain substrate (cruzain [2]) | time-dependence of cruzain inhibition over incubation (cruzain [1]) | stability by LC/MS in the absence of cruzain (cruzain [2]; 2 mM Bis Tris pH 5.8, no cruzain, one day) | IC50 (cruzain [3])
COc1ccc(Cl)cc1NC(=O)COC(=O)C(CC(C)C)N1C(=O)C2CC=CCC2C1=O (stereo not drawn) [Compound 4] | 1600 nM | did not behave as substrates |  |  | 
CC(C)C(NC(=O)c1ccco1)C(=O)NCC(c1ccco1)N1CCCCC1 (stereo not drawn) [Compound 5] |  | did not behave as substrates |  |  | 
O=C(CNC(=O)c1ccccc1)OC(C(=O)Nc1cc(C(F)(F)F)ccc1Cl)c1ccccc1 (stereo not drawn) [Compound 8] | 65 nM |  | clear time-dependent effect |  | 
O=C(CNC(=O)c1ccc(Cl)cc1)OC(C(=O)Nc1ccc(Cl)cc1C(F)(F)F)c1ccccc1 (stereo not drawn) [Compound 11] |  | identified as a cruzain substrate | clear time-dependent effect | still observed in solution even after one day of incubation | 260 nM
